Reference: ChEMBL document CHEMBL1131129, “Geometrically and conformationally restrained cinnamoyl compounds as inhibitors of HIV-1 integrase: synthesis, biological evaluation, and molecular modeling” (J Med Chem, 1998)

Tests used:
KB = assay: Compound concentration required to reduce the exponential growth of KB cells by 50%; type: functional; settings: Homo sapiens
Homo sapiens = organism: Homo sapiens; assay: Fold increase in protein-linked DNA breaks (PLDB) with respect to untreated controls.; type: functional
Outline: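 KB cells labeled with [14C]thymidine (0.75 μCi/mL) for 48 h, trypsinized, resuspended at 3×10^5/mL, preincubated 1 h at 37 °C. […] Protein-linked DNA breaks quantified by K-SDS coprecipitation after SDS lysis, needle shearing, 65 °C incubation and 100 mM KCl precipitation. Expressed relative to untreated controls.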

MT4 = assay: Compound concentration required to reduce the exponential growth of MT-4 cells by 50%; type: functional; settings: Homo sapiens
Outline: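 Lymphoid MT-4 cells in suspension culture, grown at 37 °C under 5% CO2 in RPMI 1640 with 10% FCS, penicillin G and streptomycin, and checked for mycoplasma. Compounds were dissolved in DMSO as a 200 mM stock, then diluted. Cytotoxicity was read as viability of mock-infected cells by MTT. The CC50 is the concentration reducing exponential cell growth by 50%.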

[1] = target: T1, Human immunodeficiency virus type 1 integrase (Human immunodeficiency virus 1, UniProt Q7ZJM1); assay: (§1) Compound concentration required to reduce HIV-1 Integrase 3'-processing activity by 50%
T1 sequence (Q7ZJM1 whole entry): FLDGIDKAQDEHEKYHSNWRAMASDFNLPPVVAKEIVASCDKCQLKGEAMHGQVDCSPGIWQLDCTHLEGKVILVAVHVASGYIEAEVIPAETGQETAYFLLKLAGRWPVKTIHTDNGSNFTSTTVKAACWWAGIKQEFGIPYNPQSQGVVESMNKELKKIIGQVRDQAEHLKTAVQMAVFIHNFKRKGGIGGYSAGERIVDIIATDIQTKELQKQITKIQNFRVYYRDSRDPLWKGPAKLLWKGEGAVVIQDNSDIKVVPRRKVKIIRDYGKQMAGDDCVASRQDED

[2] = target: T1, Human immunodeficiency virus type 1 integrase; assay: as §1; remark: listed apart in the source
Outline: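 His-tagged HIV-1 IN expressed in E. coli BL21(DE3), Ni-purified with 5 mM CHAPS. Released GT dinucleotide recovered by DEAE filtration and counted. Mean of three independent determinations.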

Question: What does the source list for `O=C(/C=C/c1ccc(O)c(O)c1)c1ccc(O)cc1`?
Answer: CC50 (KB): 5.9 µM; Fold increase (Homo sapiens): 1.6; CC50 (MT4): 4.4 µM; IC50 ([1]; read-out: IC50): 1.3 µM

Question: With `CC[C@@]1(O)C(=O)OCc2c1cc1n(c2=O)Cc2cc3ccccc3nc2-1` [CAMPTOTHECIN] as the molecule, how does the CC50 (KB) read?
Answer: 0.006 µM

Question: And the Fold increase (Homo sapiens)?
Answer: 3.5

Question: And the CC50 (MT4)?
Answer: 0.01 µM

Question: And the IC50 ([1]; read-out: IC50)?
Answer: > 100 µM

Question: What does the source list for `COc1cc([C@@H]2c3cc4c(cc3[C@@H](O[C@@H]3O[C@@H]5CO[C@@H](C)O[C@H]5[C@H](O)[C@H]3O)[C@H]3COC(=O)[C@H]23)OCO4)cc(OC)c1O` [ETOPOSIDE]?
Answer: CC50 (KB): 0.1 µM; CC50 (MT4): 0.08 µM

Question: What does the source list for `O=C(/C=C/c1ccc(O)c(O)c1)c1ccccc1`?
Answer: CC50 (KB): 3.1 µM; Fold increase (Homo sapiens): 1.3; CC50 (MT4): 1.7 µM; IC50 ([1]; read-out: IC50): 2.3 µM

Question: What does the source list for `O=C(/C=C/c1ccc(O)c(O)c1)/C=C/c1ccc(O)c(O)c1`?
Answer: CC50 (KB): 21 µM; Fold increase (Homo sapiens): 1.1; CC50 (MT4): 38 µM; IC50 ([1]; read-out: IC50): 0.6 µM

Question: Which results are given for `O=C(/C=C/c1ccc(O)cc1)CC(=O)/C=C/c1ccc(O)cc1` [BISDEMETHOXYCURCUMIN]?
Answer: CC50 (KB): 8.5 µM; Fold increase (Homo sapiens): 0.9; CC50 (MT4): 13 µM; IC50 ([1]; read-out: IC50): > 100 µM

Question: How did the CC50 (KB) turn out when `Nc1nc[nH]n1` [AMITROLE] was run?
Answer: 100 µM

Question: What about the Fold increase (Homo sapiens) of the same molecule?
Answer: 1.1

Question: What about the CC50 (MT4) of the same molecule?
Answer: 100 µM

Question: And the IC50 [1]?
Answer: 0.17 µg/mL

Question: With `O=C1/C(=C/c2ccc(O)c(O)c2)CSC/C1=C\c1ccc(O)c(O)c1` as the molecule, how does the CC50 (KB) read?
Answer: 3.9 µM

Question: What about the Fold increase (Homo sapiens) of the same molecule?
Answer: 1.1

Question: What about the CC50 (MT4) of the same molecule?
Answer: 4 µM

Question: And the IC50 ([1]; read-out: IC50)?
Answer: 0.2 µM

Question: Which results are given for `O=C1/C(=C/c2ccc(O)c(O)c2)CC/C1=C\c1ccc(O)c(O)c1`?
Answer: CC50 (KB): 17 µM; Fold increase (Homo sapiens): 4; CC50 (MT4): 15 µM; IC50 ([1]; read-out: IC50): 1 µM

Question: For `O=C(/C=C/c1ccc(O)c(O)c1)c1cccc(C(=O)/C=C/c2ccc(O)c(O)c2)c1`, which CC50 (KB) is on record?
Answer: 5.8 µM

Question: And the Fold increase (Homo sapiens)?
Answer: 1.2

Question: What about the CC50 (MT4) of the same molecule?
Answer: 5 µM

Question: What about the IC50 ([1]; read-out: IC50) of the same molecule?
Answer: 0.8 µM

Question: How did the CC50 (KB) turn out when `O=C(/C=C(O)/C=C/c1ccc(O)c(O)c1)/C=C/c1ccc(O)c(O)c1` was run?
Answer: 4.1 µM

Question: What about the Fold increase (Homo sapiens) of the same molecule?
Answer: 1.1

Question: What about the CC50 (MT4) of the same molecule?
Answer: 17 µM

Question: What about the IC50 ([1]; read-out: IC50) of the same molecule?
Answer: 0.7 µM

Question: Which CC50 (KB) does the source give for `O=C(/C=C/c1ccc(O)c(O)c1)c1ccc(O)cc1O` [BUTEIN] here?
Answer: 9.1 µM

Question: And the Fold increase (Homo sapiens)?
Answer: 2.2

Question: What about the CC50 (MT4) of the same molecule?
Answer: 5.3 µM

Question: And the IC50 ([1]; read-out: IC50)?
Answer: 20 µM

Question: What does the source list for `O=C(/C=C/c1ccc(O)cc1)c1cccc(C(=O)/C=C/c2ccc(O)cc2)c1`?
Answer: CC50 (KB): 22 µM; Fold increase (Homo sapiens): 1.2; CC50 (MT4): 35 µM; IC50 ([1]; read-out: IC50): 30 µM

Question: `O=C1/C(=C/c2ccc(O)c(O)c2)Cc2ccccc21` was tested. Which IC50 [2] did it give?
Answer: 86 µM

Question: And the CC50 (KB)?
Answer: 9.2 µM

Question: And the Fold increase (Homo sapiens)?
Answer: 5.1

Question: And the CC50 (MT4)?
Answer: 5.5 µM

Question: Which CC50 (KB) does the source give for `COc1cc(/C=C/C(=O)/C=C/c2ccc(O)c(OC)c2)ccc1O` here?
Answer: 8.5 µM

Question: And the Fold increase (Homo sapiens)?
Answer: 1.2

Question: What about the CC50 (MT4) of the same molecule?
Answer: 1.4 µM

Question: And the IC50 ([1]; read-out: IC50)?
Answer: 37 µM

Question: `COc1cc(/C=C2\CCC/C(=C\c3ccc(O)c(OC)c3)C2=O)ccc1O` [CYCLOVALONE] was tested. Which CC50 (KB) did it give?
Answer: 6.7 µM

Question: And the Fold increase (Homo sapiens)?
Answer: 1.8

Question: And the CC50 (MT4)?
Answer: 2.4 µM

Question: What about the IC50 ([1]; read-out: IC50) of the same molecule?
Answer: > 100 µM

Question: For `O=C1/C(=C/c2ccc(O)c(O)c2)CNC/C1=C\c1ccc(O)c(O)c1`, which CC50 (KB) is on record?
Answer: 32 µM

Question: What about the Fold increase (Homo sapiens) of the same molecule?
Answer: 1.4

Question: What about the CC50 (MT4) of the same molecule?
Answer: 21 µM

Question: What about the IC50 ([1]; read-out: IC50) of the same molecule?
Answer: 0.2 µM

Question: Which results are given for `COc1cc(/C=C/C(=O)CC(=O)/C=C/c2ccc(O)c(OC)c2)ccc1O` [CURCUMIN]?
Answer: CC50 (KB): 16 µM; Fold increase (Homo sapiens): 1; CC50 (MT4): 7.4 µM; IC50 ([1]; read-out: IC50): 30 µM

Question: Which results are given for `O=C(/C=C(O)/C=C/c1ccccc1)/C=C/c1ccccc1`?
Answer: CC50 (KB): 29 µM; Fold increase (Homo sapiens): 0.8; CC50 (MT4): 41 µM; IC50 ([1]; read-out: IC50): > 100 µM

Question: With `COc1ccc(/C=C/C(=O)/C=C(O)/C=C/c2ccc(OC)c(OC)c2)cc1OC` as the molecule, how does the CC50 (KB) read?
Answer: 2 µM

Question: And the Fold increase (Homo sapiens)?
Answer: 1.4

Question: And the CC50 (MT4)?
Answer: 4.1 µM

Question: What about the IC50 ([1]; read-out: IC50) of the same molecule?
Answer: > 100 µM

Question: What does the source list for `O=C(/C=C/c1ccc(O)cc1)/C=C/c1ccc(O)cc1`?
Answer: CC50 (KB): 7.4 µM; Fold increase (Homo sapiens): 1.1; CC50 (MT4): 1.6 µM; IC50 ([1]; read-out: IC50): > 100 µM

Question: What does the source list for `O=C1C(=Cc2ccc(O)c(O)c2)C(=O)c2ccccc21`?
Answer: CC50 (KB): 50 µM; Fold increase (Homo sapiens): 2; CC50 (MT4): 32 µM; IC50 ([1]; read-out: IC50): 3 µM

Question: How did the CC50 (KB) turn out when `O=C1/C(=C/c2ccc(O)c(O)c2)COC/C1=C\c1ccc(O)c(O)c1` was run?
Answer: 15 µM

Question: What about the Fold increase (Homo sapiens) of the same molecule?
Answer: 0.9

Question: What about the CC50 (MT4) of the same molecule?
Answer: 10 µM

Question: What about the IC50 ([1]; read-out: IC50) of the same molecule?
Answer: 0.2 µM

Question: For `O=C(/C=C/c1ccc(O)c(O)c1)CCc1ccccc1`, which CC50 (KB) is on record?
Answer: 30 µM

Question: And the Fold increase (Homo sapiens)?
Answer: 1

Question: What about the CC50 (MT4) of the same molecule?
Answer: 15 µM

Question: What about the IC50 ([1]; read-out: IC50) of the same molecule?
Answer: > 100 µM

Question: Which results are given for `O=C(/C=C/c1ccc(O)cc1)c1ccc(O)cc1O` [ISOLIQUIRITIGENIN]?
Answer: CC50 (KB): 12 µM; Fold increase (Homo sapiens): 1.7; CC50 (MT4): 7.4 µM; IC50 ([1]; read-out: IC50): > 100 µM

Question: For `O=C1/C(=C/c2ccc(O)c(O)c2)CCC/C1=C\c1ccc(O)c(O)c1`, which CC50 (KB) is on record?
Answer: 8.9 µM

Question: What about the Fold increase (Homo sapiens) of the same molecule?
Answer: 1.4

Question: And the CC50 (MT4)?
Answer: 7.4 µM

Question: And the IC50 ([1]; read-out: IC50)?
Answer: 0.9 µM

Question: Which results are given for `COc1ccc(/C=C/C(=O)/C=C/c2ccc(OC)c(OC)c2)cc1OC`?
Answer: CC50 (KB): 6.7 µM; Fold increase (Homo sapiens): 1.1; CC50 (MT4): 4.1 µM; IC50 ([1]; read-out: IC50): > 100 µM
